Experimental data as given in ChEMBL document CHEMBL1154626, “Novel, potent, and selective quinoxaline-based 5-HT(3) receptor ligands. 1. Further structure-activity relationships and pharmacological characterization” (J Med Chem, 2009).
Values belong to the compound of their own block, whether it stands above or below them. Activity calls are given as the source filed them. The calls are words filed in the database; no cut-off is given here.

Key:
[1] = biological target: T1, 5-hydroxytryptamine receptor 3A (Rattus norvegicus, UniProt P35563); assay: Displacement of [3H]LY278584 from 5HT3 receptor in rat cortical homogenate
T1 sequence (P35563 whole entry): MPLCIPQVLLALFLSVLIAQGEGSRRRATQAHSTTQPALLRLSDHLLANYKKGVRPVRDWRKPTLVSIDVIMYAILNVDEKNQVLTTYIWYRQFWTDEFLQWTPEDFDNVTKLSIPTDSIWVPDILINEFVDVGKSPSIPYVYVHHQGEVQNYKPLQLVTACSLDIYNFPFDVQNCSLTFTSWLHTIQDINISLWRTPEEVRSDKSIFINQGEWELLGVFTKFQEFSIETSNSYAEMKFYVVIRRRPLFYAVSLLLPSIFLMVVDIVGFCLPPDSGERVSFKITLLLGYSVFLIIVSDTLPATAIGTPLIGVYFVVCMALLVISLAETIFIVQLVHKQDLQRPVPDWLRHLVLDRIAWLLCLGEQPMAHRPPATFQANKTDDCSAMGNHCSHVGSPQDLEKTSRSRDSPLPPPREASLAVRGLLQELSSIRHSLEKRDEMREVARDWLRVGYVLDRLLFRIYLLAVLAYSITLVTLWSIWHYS
In short: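 Rat cortical homogenate, competition against [3H]LY278584 binding. Ki is the concentration giving half-maximal inhibition of binding, as the mean ± S.E.M. of three determinations.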

Rattus norvegicus [2] = assay: Agonist activity at 5HT3 receptor in iv dosed Sprague-Dawley rat assessed as induction of bradycardia measured after 5 to 30 mins post-treatment by von Bezold-Jarisch reflex test; assay type: functional
In short: (§1)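 Urethane-anesthetized rats, compound given iv. Agonism was scored as the compound itself evoking the von Bezold-Jarisch reflex (bradycardia). Antagonism was tested by giving the compound iv 5, 15 or 30 min before phenylbiguanide (PBG) and scoring the reduction of PBG-evoked bradycardia. ED50 is the dose giving half of the maximal bradycardia evoked by the same compound.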

Rattus norvegicus [3] = assay: Antagonist activity at 5HT3 receptor in Sprague-Dawley rat assessed as inhibition of 1-phenylbiguanide-induced bradycardia at 10 ug/kg, iv administered 5 mins before 1-phenylbiguanide challenge measured after 5 to 30 mins post-treatment by von Bezold-Jarisch reflex test; assay type: functional; in short: as §1
Rattus norvegicus [4] = assay: Agonist activity at 5HT3 receptor in Sprague-Dawley rat assessed as induction of bradycardia at 100 ug/kg, iv measured after 5 to 30 mins post-treatment by von Bezold-Jarisch reflex test; assay type: functional; in short: as §1
Rattus norvegicus [5] = assay: Antagonist activity at 5HT3 receptor in Sprague-Dawley rat assessed as inhibition of 1-phenylbiguanide-induced bradycardia at 100 ug/kg, iv administered 5 mins before 1-phenylbiguanide challenge measured after 5 to 30 mins post-treatment by von Bezold-Jarisch reflex test; assay type: functional; in short: as §1
Rattus norvegicus [6] = assay: Antagonist activity at 5HT3 receptor in Sprague-Dawley rat assessed as inhibition of 1-phenylbiguanide-induced bradycardia at 50 ug/kg, iv administered 5 mins before 1-phenylbiguanide challenge measured after 5 to 30 mins post-treatment by von Bezold-Jarisch reflex test; assay type: functional; in short: as §1
Rattus norvegicus [7] = assay: Agonist activity at 5HT3 receptor in Sprague-Dawley rat assessed as induction of bradycardia at 10 ug/kg, iv measured after 5 to 30 mins post-treatment by von Bezold-Jarisch reflex test; assay type: functional; in short: as §1
Rattus norvegicus [8] = assay: Antagonist activity at 5HT3 receptor in iv dosed Sprague-Dawley rat assessed as inhibition of 1-phenylbiguanide-induced bradycardia administered 5 mins before 1-phenylbiguanide challenge measured after 5 to 30 mins post-treatment by von Bezold-Jarisch reflex test; assay type: functional; in short: as §1
[9] = biological target: T2, Adrenergic receptor alpha-1 (Rattus norvegicus, UniProt P15823+P23944+P43140); assay: Displacement of [3H]prazosin from adrenergic alpha1 receptor in rat cortex
T2 sequence (P15823 whole entry): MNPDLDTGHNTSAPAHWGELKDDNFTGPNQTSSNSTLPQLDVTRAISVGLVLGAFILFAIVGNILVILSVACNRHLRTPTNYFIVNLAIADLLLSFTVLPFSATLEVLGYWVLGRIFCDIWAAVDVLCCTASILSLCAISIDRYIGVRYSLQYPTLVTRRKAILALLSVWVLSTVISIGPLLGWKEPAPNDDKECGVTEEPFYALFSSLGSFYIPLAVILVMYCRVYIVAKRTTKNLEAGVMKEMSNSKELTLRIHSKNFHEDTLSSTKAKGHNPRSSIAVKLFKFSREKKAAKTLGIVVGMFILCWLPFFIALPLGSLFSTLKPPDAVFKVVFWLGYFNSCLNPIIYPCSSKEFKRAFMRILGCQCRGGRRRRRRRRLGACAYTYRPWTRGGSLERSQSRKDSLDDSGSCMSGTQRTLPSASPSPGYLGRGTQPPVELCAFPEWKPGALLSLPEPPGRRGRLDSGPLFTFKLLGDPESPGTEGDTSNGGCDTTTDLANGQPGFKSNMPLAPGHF
T2 sequence (P23944 whole entry): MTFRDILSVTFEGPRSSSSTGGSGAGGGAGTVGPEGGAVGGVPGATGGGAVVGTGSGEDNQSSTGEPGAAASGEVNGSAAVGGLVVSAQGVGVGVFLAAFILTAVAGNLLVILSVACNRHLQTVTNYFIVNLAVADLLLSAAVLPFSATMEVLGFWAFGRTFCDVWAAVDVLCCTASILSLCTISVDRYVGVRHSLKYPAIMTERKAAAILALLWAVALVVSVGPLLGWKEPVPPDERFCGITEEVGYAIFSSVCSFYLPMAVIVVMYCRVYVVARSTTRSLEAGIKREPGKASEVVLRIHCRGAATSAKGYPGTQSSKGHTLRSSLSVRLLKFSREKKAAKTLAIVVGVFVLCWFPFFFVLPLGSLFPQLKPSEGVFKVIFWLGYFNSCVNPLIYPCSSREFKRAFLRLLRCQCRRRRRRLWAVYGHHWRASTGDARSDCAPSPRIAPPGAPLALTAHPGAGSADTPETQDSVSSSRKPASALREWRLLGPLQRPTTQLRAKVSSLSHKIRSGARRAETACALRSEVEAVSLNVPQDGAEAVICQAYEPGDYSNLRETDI
T2 sequence (P43140 whole entry): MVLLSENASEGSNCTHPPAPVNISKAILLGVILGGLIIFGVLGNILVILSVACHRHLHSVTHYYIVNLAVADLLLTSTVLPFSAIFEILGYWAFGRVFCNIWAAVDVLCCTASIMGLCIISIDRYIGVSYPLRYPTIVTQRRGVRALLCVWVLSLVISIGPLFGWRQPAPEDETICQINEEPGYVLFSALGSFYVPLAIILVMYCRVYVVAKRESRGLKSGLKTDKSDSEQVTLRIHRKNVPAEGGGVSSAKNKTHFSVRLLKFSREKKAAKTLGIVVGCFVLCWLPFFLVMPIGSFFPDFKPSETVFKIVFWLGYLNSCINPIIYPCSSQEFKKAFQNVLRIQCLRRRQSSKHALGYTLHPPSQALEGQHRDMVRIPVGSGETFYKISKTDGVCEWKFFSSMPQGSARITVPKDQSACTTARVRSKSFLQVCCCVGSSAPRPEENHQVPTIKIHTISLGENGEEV

[10] = biological target: 5-hydroxytryptamine receptor 2A (Rattus norvegicus, UniProt P14842); assay: Displacement of [3H]ketanserin from 5HT2A receptor in rat cortex
D(1A) dopamine receptor = D(1A) dopamine receptor (Rattus norvegicus, UniProt P18901); assay: Displacement of [3H]SCH-23390 from dopamine D1 receptor in rat striatum
[11] = biological target: T3, Alpha-2A adrenergic receptor (Rattus norvegicus, UniProt P22909); assay: Displacement of [3H]RX821002 from adrenergic alpha2 receptor in rat cortex
T3 sequence (P22909 whole entry): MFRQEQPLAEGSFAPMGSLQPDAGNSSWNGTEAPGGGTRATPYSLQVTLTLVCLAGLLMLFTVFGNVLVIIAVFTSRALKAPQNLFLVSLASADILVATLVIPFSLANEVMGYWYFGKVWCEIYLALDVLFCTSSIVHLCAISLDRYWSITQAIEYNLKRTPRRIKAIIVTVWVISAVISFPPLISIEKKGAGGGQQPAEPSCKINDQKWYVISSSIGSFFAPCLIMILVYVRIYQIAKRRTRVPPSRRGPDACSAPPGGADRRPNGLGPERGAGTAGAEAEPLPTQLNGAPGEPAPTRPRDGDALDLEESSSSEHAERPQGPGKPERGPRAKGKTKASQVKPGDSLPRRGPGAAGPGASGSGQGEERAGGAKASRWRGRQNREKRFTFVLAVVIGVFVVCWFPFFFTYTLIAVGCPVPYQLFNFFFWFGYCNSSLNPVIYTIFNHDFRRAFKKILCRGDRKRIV

D(2) dopamine receptor = D(2) dopamine receptor (Rattus norvegicus, UniProt P61169); assay: Displacement of [3H]spiperone from dopamine D2 receptor in rat striatum
[12] = biological target: T4, 5-hydroxytryptamine receptor 1A (Rattus norvegicus, UniProt P19327); assay: Displacement of [3H]8-OHDPAT from 5HT1A receptor in rat hippocampus; assay type: tissue-based
T4 sequence (P19327 whole entry): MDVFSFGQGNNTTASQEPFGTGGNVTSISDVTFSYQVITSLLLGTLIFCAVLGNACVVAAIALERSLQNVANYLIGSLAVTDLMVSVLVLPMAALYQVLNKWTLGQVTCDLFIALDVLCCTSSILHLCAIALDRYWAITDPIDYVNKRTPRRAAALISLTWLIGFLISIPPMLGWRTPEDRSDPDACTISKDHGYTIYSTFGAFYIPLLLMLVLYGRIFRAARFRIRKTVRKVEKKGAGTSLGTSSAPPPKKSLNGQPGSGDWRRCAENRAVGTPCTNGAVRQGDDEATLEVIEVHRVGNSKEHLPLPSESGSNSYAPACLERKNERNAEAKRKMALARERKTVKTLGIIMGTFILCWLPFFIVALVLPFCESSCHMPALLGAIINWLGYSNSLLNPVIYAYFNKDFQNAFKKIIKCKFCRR

Rattus norvegicus [13] = assay: Agonist activity at 5HT3 receptor in Sprague-Dawley rat assessed as induction of bradycardia at 50 ug/kg, iv measured after 5 to 30 mins post-treatment by von Bezold-Jarisch reflex test; assay type: functional; in short: as §1
[14] = biological target: T5, 5-hydroxytryptamine receptor 3A (Cavia porcellus, UniProt O70212); assay: Antagonist activity at 5HT3 receptor in spontaneously beating guinea pig right atrium assessed as inhibition of serotonin-induced maximum response by noncompetitive binding assay; assay type: tissue-based, Cardiac atrium; settings: read-out: IC50
T5 sequence (O70212 whole entry): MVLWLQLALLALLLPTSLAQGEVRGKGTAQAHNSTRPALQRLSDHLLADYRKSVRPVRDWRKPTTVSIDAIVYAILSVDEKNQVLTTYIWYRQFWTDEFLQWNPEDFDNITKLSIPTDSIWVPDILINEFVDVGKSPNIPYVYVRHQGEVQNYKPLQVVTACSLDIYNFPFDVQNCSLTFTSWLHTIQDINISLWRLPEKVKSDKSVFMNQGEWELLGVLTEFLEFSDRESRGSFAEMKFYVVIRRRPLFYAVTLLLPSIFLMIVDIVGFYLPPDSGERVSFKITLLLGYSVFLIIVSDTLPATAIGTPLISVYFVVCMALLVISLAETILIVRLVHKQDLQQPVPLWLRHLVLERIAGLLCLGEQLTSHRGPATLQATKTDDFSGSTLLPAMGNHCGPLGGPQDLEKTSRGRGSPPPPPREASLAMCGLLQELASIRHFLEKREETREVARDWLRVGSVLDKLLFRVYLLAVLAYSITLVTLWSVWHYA
In short: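 Spontaneously beating guinea pig right atria, exposed 30 min to test compound at 10 μM, followed by cumulative 5-HT log concentration-response curves versus control. Mean ± SEM of five to seven observations.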

Chain of D(2) dopamine receptor (P61169 whole entry): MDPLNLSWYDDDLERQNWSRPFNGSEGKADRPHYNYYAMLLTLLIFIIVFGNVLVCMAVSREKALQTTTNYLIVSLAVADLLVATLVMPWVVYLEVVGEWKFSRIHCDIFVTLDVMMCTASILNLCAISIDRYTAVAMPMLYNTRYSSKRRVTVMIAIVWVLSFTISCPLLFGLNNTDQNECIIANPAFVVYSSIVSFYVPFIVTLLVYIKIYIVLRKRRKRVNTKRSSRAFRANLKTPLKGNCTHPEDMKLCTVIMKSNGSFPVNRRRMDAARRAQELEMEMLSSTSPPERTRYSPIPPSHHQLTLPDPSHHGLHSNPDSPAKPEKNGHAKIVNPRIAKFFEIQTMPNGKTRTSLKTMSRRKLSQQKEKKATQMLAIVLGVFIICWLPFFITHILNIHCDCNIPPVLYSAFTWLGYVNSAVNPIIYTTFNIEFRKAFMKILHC
Chain of 5-hydroxytryptamine receptor 2A (P14842 whole entry): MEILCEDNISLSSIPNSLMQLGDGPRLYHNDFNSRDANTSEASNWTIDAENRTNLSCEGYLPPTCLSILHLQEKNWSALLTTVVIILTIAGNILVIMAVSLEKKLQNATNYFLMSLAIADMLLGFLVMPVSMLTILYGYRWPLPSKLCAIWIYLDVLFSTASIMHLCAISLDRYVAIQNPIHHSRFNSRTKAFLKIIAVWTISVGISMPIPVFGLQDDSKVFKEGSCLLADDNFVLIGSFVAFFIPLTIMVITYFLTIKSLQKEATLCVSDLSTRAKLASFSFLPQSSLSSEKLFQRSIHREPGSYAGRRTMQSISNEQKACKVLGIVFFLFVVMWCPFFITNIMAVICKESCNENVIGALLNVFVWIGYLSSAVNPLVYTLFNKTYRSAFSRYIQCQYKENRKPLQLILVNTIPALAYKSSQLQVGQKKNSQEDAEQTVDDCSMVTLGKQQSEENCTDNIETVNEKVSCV
Chain of D(1A) dopamine receptor (P18901 whole entry): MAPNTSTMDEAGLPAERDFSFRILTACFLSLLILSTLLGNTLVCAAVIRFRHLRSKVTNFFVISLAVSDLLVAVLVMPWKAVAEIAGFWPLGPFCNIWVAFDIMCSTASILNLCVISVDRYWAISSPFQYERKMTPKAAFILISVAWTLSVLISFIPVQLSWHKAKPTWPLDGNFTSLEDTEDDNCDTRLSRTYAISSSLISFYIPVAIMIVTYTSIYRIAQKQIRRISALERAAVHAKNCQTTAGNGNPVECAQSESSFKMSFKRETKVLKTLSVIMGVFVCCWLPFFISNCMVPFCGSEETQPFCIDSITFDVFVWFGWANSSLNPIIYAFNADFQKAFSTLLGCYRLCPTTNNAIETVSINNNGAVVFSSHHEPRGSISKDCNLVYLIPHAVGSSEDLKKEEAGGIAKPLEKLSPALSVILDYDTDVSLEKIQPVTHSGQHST

SMILES: Fc1ccc2c(c1)nc(N1CCN(Cc3ccccc3)CC1)c1cccn12
Ki [1]: 13 nM

SMILES: NNC(=O)CN1CCN(c2nc3cc(F)ccc3n3cccc23)CC1
ED50 (Rattus norvegicus [2]): 0.057 mg/kg
Activity (Rattus norvegicus [3]): inactive
Ki ([1]; read-out: Ki): 44.3 nM
Activity (Rattus norvegicus [4]): 80%
Activity (Rattus norvegicus [5]): inactive
Activity (Rattus norvegicus [6]): inactive
Activity (Rattus norvegicus [7]): inactive

SMILES: Cc1cccc2nc(N3CCN(Cc4c[nH]cn4)CC3)c3cccn3c12
ED50 (Rattus norvegicus [2]): 0.037 mg/kg
Activity (Rattus norvegicus [3]): 60%
ID50 (Rattus norvegicus [8]): 0.0035 mg/kg
Ki [9]: > 10000 nM
Activity (Rattus norvegicus [7]): inactive

SMILES: Cc1cccc2nc(N3CCN(C)CC3)c3cccn3c12
Ki ([1]; read-out: Ki): 0.79 nM

SMILES: Fc1ccc2c(c1)nc(N1CCN(Cc3ncc[nH]3)CC1)c1cccn12
Ki [10]: > 10000 nM
Ki (D(1A) dopamine receptor): > 10000 nM
Ki [11]: > 10000 nM
Ki ([1]; read-out: Ki): 5.6 nM
Ki [9]: > 10000 nM
Ki (D(2) dopamine receptor): > 10000 nM
Ki [12]: > 10000 nM

More lines, main results first:

Ki ([1]; read-out: Ki): 30 nM
SMILES: Fc1ccc2c(c1)nc(N1CCN(CC3=NCCN3)CC1)c1cccn12

Ki [10]: 9810 nM
Ki (D(1A) dopamine receptor): > 10000 nM
Ki [11]: > 10000 nM
Ki ([1]; read-out: Ki): 0.49 nM
Ki (D(2) dopamine receptor): > 10000 nM
Ki [12]: > 10000 nM
SMILES: Cc1cccc2nc(N3CCN(Cc4cnc[nH]4)CC3)c3cccn3c12

Ki ([1]; read-out: Ki): 2.25 nM
IC50 [14]: 2630 nM
SMILES: Oc1ccc2c(c1)nc(N1CCN(Cc3c[nH]cn3)CC1)c1cccn12
ED50 (Rattus norvegicus [2]): 0.028 mg/kg
Activity (Rattus norvegicus [3]): 62%
Activity (Rattus norvegicus [13]): 50%
ID50 (Rattus norvegicus [8]): 0.0065 mg/kg
Activity (Rattus norvegicus [6]): 90%
Activity (Rattus norvegicus [7]): 45%
